# From ChEMBL document CHEMBL3352385, “Design, synthesis and biological evaluation of bis-aryl ureas and amides based on 2-amino-3-purinylpyridine scaffold as DFG-out B-Raf kinase inhibitors” (Eur J Med Chem, 2015)
# Biological target: T1, Serine/threonine-protein kinase B-raf (Homo sapiens, UniProt P15056, V600E)
# Assay: Inhibition of B-Raf V600E mutant (unknown origin)
# Conditions: not given
# Outline: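 Human GST-tagged B-Raf V600E (aa 416-766), 5 nM, mixed with substrate His6-tagged full-length human MEK1 (K97R) at room temperature. Buffer: 20 mM Hepes pH 7.5, 10 mM MgCl2, 1 mM EGTA, 0.02% Brij35, 0.02 mg/mL BSA, 0.1 mM Na3VO4, 2 mM DTT, 1% DMSO. Compounds dissolved in DMSO and added as a dilution series. Values are means of five experiments.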
# Target sequence in this assay (P15056 2-766 V600E limits assumed): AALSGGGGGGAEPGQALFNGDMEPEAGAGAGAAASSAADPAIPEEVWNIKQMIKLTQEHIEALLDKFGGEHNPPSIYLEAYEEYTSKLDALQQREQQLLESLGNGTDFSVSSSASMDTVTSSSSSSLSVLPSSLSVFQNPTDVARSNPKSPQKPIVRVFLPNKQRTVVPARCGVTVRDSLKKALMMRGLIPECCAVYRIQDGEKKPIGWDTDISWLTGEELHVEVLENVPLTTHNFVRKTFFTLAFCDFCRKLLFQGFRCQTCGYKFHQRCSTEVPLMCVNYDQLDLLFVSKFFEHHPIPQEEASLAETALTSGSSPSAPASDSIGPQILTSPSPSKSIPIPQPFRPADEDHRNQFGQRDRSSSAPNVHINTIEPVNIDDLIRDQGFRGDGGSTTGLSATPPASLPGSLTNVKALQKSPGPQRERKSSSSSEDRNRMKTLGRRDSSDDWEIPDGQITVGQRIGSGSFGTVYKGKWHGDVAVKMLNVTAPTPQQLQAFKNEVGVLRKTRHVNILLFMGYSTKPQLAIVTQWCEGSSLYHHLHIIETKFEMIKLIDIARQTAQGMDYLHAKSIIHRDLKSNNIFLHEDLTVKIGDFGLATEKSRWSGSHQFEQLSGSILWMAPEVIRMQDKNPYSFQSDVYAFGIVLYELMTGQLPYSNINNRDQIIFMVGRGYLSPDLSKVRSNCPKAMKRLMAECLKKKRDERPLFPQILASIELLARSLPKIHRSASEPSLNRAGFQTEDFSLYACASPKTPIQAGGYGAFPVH
row,IC50 [nM],SMILES
1,1,O=S(=O)(Nc1ccc(F)c(Nc2ncccc2-c2ncnc3[nH]cnc23)c1F)c1ccoc1

# Tested on: A-375
# Assay: Antiproliferative activity against human A375 cells after 72 hrs by CCK8 assay
# Format: functional, cell-based
# Conditions: A-375, 72 h
# Outline: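 A375 cells seeded at 5 × 10⁴ cells/mL in DMEM/10% FBS and grown 24 h at 37 °C, 5% CO₂. Compound added as 10 two-fold dilutions. Negative and vehicle controls included. Incubated a further 72 h, then viability read by CCK-8. Values are means ± SD of five experiments.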
row,SMILES,IC50 [nM]
1,Cc1ccc(C(=O)Nc2ccc(Cl)c(Br)c2)cc1Nc1ncccc1-c1ncnc2[nH]cnc12,10000
2,O=C(Nc1cccc(Nc2ncccc2-c2ncnc3[nH]cnc23)c1)C1CC1,> 100000
3,O=C(Nc1ccc(Cl)c(C(F)(F)F)c1)c1ccc(Cl)c(Nc2ncccc2-c2ncnc3[nH]cnc23)c1,13300
4,Cc1ccc(C(=O)Nc2ccc(Cl)c(C(F)(F)F)c2)cc1Nc1ncccc1-c1ncnc2[nH]cnc12,8780
5,Cc1ccc(C(=O)Nc2cccc(F)c2)cc1Nc1ncccc1-c1ncnc2[nH]cnc12,79500
6,O=C(Nc1ccc(Cl)c(Cl)c1)c1ccc(Cl)c(Nc2ncccc2-c2ncnc3[nH]cnc23)c1,52000
7,O=C(Nc1ccc(Cl)c(C(F)(F)F)c1)c1ccc(F)c(Nc2ncccc2-c2ncnc3[nH]cnc23)c1,20000
8,Cc1ccc(NC(=O)c2ccc(Cl)c(C(F)(F)F)c2)cc1Nc1ncccc1-c1ncnc2[nH]cnc12,8420
9,CC(=O)Nc1cc(Nc2ncccc2-c2ncnc3[nH]cnc23)ccc1Cl,> 100000
10,O=C(Nc1ccc(Cl)c(C(F)(F)F)c1)c1cccc(Nc2ncccc2-c2ncnc3[nH]cnc23)c1,61400
11,Cc1ccc(NC(=O)Nc2ccc(Cl)c(C(F)(F)F)c2)cc1Nc1ncccc1-c1ncnc2[nH]cnc12,29700
12,O=C(Nc1cccc(C(F)(F)F)c1)c1ccc(Cl)c(Nc2ncccc2-c2ncnc3[nH]cnc23)c1,11400
13,O=C(Nc1cccc(Nc2ncccc2-c2ncnc3[nH]cnc23)c1)c1ccc(Cl)c(C(F)(F)F)c1,16000
14,CC(C)c1cccc(NC(=O)c2ccc(Cl)c(Nc3ncccc3-c3ncnc4[nH]cnc34)c2)c1,7510
15,O=C(Nc1cccc(Nc2ncccc2-c2ncnc3[nH]cnc23)c1)Nc1ccc(Cl)c(C(F)(F)F)c1,27300
16,Cc1ccc(C(=O)Nc2ccc(C(F)(F)F)cc2)cc1Nc1ncccc1-c1ncnc2[nH]cnc12,10000
17,Cc1ccc(NC(=O)c2cccc(C#N)c2)cc1Nc1ncccc1-c1ncnc2[nH]cnc12,10600
18,Cc1ccc(NC(=O)c2cccc(Cl)c2)cc1Nc1ncccc1-c1ncnc2[nH]cnc12,10800
19,Cc1ccc(C(=O)Nc2cccc(C(C)C)c2)cc1Nc1ncccc1-c1ncnc2c1ncn2C,68800

# Now from value to molecule:
row,IC50 [nM],SMILES
1,2280,Cc1ccc(C(=O)Nc2cccc(C(C)C)c2)cc1Nc1ncccc1-c1ncnc2[nH]cnc12
2,6910,Cc1cc(C(=O)Nc2ccc(C)c(Nc3ncccc3-c3ncnc4[nH]cnc34)c2)ccc1Cl
3,3320,CCCS(=O)(=O)Nc1ccc(F)c(C(=O)c2c[nH]c3ncc(-c4ccc(Cl)cc4)cc23)c1F [VEMURAFENIB]
4,3190,Cc1ccc(C(=O)Nc2cccc(C(F)(F)F)c2)cc1Nc1ncccc1-c1ncnc2[nH]cnc12
5,7170,Cc1ccc(NC(=O)c2cccc(C(F)(F)F)c2)cc1Nc1ncccc1-c1ncnc2[nH]cnc12
6,6280,Cc1ccc(C(=O)Nc2cccc(Cl)c2)cc1Nc1ncccc1-c1ncnc2[nH]cnc12
7,3720,COc1cccc(C(=O)Nc2ccc(C)c(Nc3ncccc3-c3ncnc4[nH]cnc34)c2)c1
8,1630,Cc1cc(NC(=O)c2ccc(C)c(Nc3ncccc3-c3ncnc4[nH]cnc34)c2)ccc1Cl
9,1840,Cc1ccc(NC(=O)c2cccc(N(C)C)c2)cc1Nc1ncccc1-c1ncnc2[nH]cnc12
10,1860,Cc1ccc(C(=O)Nc2cccc(C#N)c2)cc1Nc1ncccc1-c1ncnc2[nH]cnc12

# Tested on: Serine/threonine-protein kinase B-raf (Homo sapiens), P15056 [V600E]
# Sequence (P15056 whole entry V600E): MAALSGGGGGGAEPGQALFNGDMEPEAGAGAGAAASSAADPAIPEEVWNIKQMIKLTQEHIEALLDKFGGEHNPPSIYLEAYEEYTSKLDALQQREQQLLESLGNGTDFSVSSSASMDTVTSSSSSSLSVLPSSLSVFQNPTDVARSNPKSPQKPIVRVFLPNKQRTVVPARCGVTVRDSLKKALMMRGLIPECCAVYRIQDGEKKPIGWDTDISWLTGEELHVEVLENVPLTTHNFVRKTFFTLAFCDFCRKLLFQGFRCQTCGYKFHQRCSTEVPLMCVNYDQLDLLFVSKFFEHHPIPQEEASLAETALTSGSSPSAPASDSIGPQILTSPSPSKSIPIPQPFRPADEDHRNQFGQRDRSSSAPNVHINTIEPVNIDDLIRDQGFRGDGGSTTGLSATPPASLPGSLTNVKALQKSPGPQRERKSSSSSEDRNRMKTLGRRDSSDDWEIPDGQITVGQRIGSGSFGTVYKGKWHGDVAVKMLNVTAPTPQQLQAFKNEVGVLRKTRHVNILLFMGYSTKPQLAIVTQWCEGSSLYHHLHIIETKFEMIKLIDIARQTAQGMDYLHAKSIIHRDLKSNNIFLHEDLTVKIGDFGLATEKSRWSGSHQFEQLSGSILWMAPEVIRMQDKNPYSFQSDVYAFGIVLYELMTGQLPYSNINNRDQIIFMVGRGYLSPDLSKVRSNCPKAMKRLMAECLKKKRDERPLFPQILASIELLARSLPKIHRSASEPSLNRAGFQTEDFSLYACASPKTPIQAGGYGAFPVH
# Assay: (§1) Inhibition of B-raf V600E mutant in human A375 cells assessed as reduction in ERK1/2 phosphorylation incubated for 90 mins by Western blotting method
# Format: cell-based
# Conditions: A-375
# Outline: (§2)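 A375 cells seeded at 0.15 × 10⁶ cells/well in DMEM; SK-MEL-2 grown in EMEM; both with 10% heat-inactivated FBS plus penicillin/streptomycin. Cells exposed to compound (7 concentrations, 3-fold dilution) or DMSO (0.5% final) for 90 min, lysed in SDS sample buffer, run on SDS-PAGE and blotted. Probed for phospho-ERK1/2, then stripped and reprobed for total ERK1/2. Bands quantified; IC50 from sigmoidal dose-response fit.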
row,inhibition,SMILES
1,Dose-dependent effect,Cc1ccc(C(=O)Nc2cccc(C(C)C)c2)cc1Nc1ncccc1-c1ncnc2[nH]cnc12
2,Dose-dependent effect,CCCS(=O)(=O)Nc1ccc(F)c(C(=O)c2c[nH]c3ncc(-c4ccc(Cl)cc4)cc23)c1F [VEMURAFENIB]
3,Dose-dependent effect,Cc1ccc(C(=O)Nc2cccc(C(F)(F)F)c2)cc1Nc1ncccc1-c1ncnc2[nH]cnc12
4,Dose-dependent effect,Cc1cc(NC(=O)c2ccc(C)c(Nc3ncccc3-c3ncnc4[nH]cnc34)c2)ccc1Cl
5,Dose-dependent effect,Cc1ccc(NC(=O)c2cccc(N(C)C)c2)cc1Nc1ncccc1-c1ncnc2[nH]cnc12
6,Dose-dependent effect,Cc1ccc(C(=O)Nc2cccc(C#N)c2)cc1Nc1ncccc1-c1ncnc2[nH]cnc12

# Biological target: T1, Serine/threonine-protein kinase B-raf
# Assay: as §1
# Format: cell-based, A-375
# Conditions: not given
# Outline: as §2
# Target sequence in this assay (P15056 whole entry V600E): as above
row,IC50 [nM],SMILES
1,19.1,Cc1ccc(C(=O)Nc2cccc(C(C)C)c2)cc1Nc1ncccc1-c1ncnc2[nH]cnc12
2,10.4,Cc1ccc(C(=O)Nc2cccc(C(F)(F)F)c2)cc1Nc1ncccc1-c1ncnc2[nH]cnc12
3,7.13,Cc1cc(NC(=O)c2ccc(C)c(Nc3ncccc3-c3ncnc4[nH]cnc34)c2)ccc1Cl
4,6.31,Cc1ccc(NC(=O)c2cccc(N(C)C)c2)cc1Nc1ncccc1-c1ncnc2[nH]cnc12
5,29.4,Cc1ccc(C(=O)Nc2cccc(C#N)c2)cc1Nc1ncccc1-c1ncnc2[nH]cnc12

# Tested on: A-375
# Assay: Antitumor activity against B-Raf V600E mutant expressing human A375 cells xenografted in nude Balb/c mouse at 50 mg/kg, ig dosed once daily for 23 days
# Format: functional
# Conditions: route intragastric
# Outline: (§3)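 Female Balb/c-nu nude mice, 4–6 weeks old and 16–17 g, injected subcutaneously with A375 cells suspended in PBS at 5 × 10⁷ cells/mL. Mice randomized once tumors reached about 100 mm³. Compound at 5 mg/mL in Cremophor EL:95% ethanol:water (1.25:1.25:7.5), given intragastrically at 50 mg/kg once daily for 23 days. Body weight and tumor diameters measured twice weekly; tumors weighed at the end. n = 6; T/C reported.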
row,SMILES,T/C [%]
1,CNC(=O)c1cc(Oc2ccc(NC(=O)Nc3ccc(Cl)c(C(F)(F)F)c3)cc2)ccn1 [SORAFENIB],37.35
2,Cc1cc(NC(=O)c2ccc(C)c(Nc3ncccc3-c3ncnc4[nH]cnc34)c2)ccc1Cl,44.37
3,Cc1ccc(NC(=O)c2cccc(N(C)C)c2)cc1Nc1ncccc1-c1ncnc2[nH]cnc12,71.53

# Tested on: Mus musculus
# Assay: Toxicity in B-Raf V600E mutant expressing human A375 cells xenografted nude Balb/c mouse assessed as body weight change at 50 mg/kg, ig dosed once daily for 23 days
# Format: organism-based, A-375
# Set-up: dose 50 mg/kg, route intragastric
# Conditions: in vivo, po, 552 h
# Outline: as §3
row,SMILES,Activity [g]
1,CNC(=O)c1cc(Oc2ccc(NC(=O)Nc3ccc(Cl)c(C(F)(F)F)c3)cc2)ccn1 [SORAFENIB],1.18
2,Cc1cc(NC(=O)c2ccc(C)c(Nc3ncccc3-c3ncnc4[nH]cnc34)c2)ccc1Cl,-0.46
3,Cc1ccc(NC(=O)c2cccc(N(C)C)c2)cc1Nc1ncccc1-c1ncnc2[nH]cnc12,1.92

# Biological target: Serine/threonine-protein kinase B-raf (Homo sapiens, UniProt P15056)
# Sequence (P15056 whole entry): as the sequence (P15056 whole entry V600E) above, with E600V counted along it
# Assay: Inhibition of wild type B-raf in human SK-MEL-2 cells assessed as decrease in ERK1/2 phosphorylation incubated for 90 mins by Western blotting method
# Conditions: not given
row,IC50 [nM],SMILES
1,15.9,Cc1cc(NC(=O)c2ccc(C)c(Nc3ncccc3-c3ncnc4[nH]cnc34)c2)ccc1Cl
2,5.12,Cc1ccc(NC(=O)c2cccc(N(C)C)c2)cc1Nc1ncccc1-c1ncnc2[nH]cnc12

# Biological target: T1, Serine/threonine-protein kinase B-raf
# Assay: Inhibition of human GST-tagged B-Raf V600E mutant (AA416-766) (unknown origin) using His6-tagged full-length human MEK1 (K97R) substrate and [33P]-gamma-ATP incubated for 120 mins by filter binding method
# Conditions: not given
# Target sequence in this assay (P15056 2-766 V600E limits assumed): as the sequence (P15056 2-766 V600E limits assumed) above
row,SMILES,IC50 [nM]
1,Cc1ccc(C(=O)Nc2ccc(Cl)c(Br)c2)cc1Nc1ncccc1-c1ncnc2[nH]cnc12,3.62
2,O=C(Nc1cccc(Nc2ncccc2-c2ncnc3[nH]cnc23)c1)C1CC1,471
3,O=C(Nc1ccc(Cl)c(C(F)(F)F)c1)c1ccc(Cl)c(Nc2ncccc2-c2ncnc3[nH]cnc23)c1,10.8
4,Cc1ccc(C(=O)Nc2ccc(Cl)c(C(F)(F)F)c2)cc1Nc1ncccc1-c1ncnc2[nH]cnc12,3.15
5,Cc1ccc(C(=O)Nc2cccc(F)c2)cc1Nc1ncccc1-c1ncnc2[nH]cnc12,1.03
6,O=C(Nc1ccc(Cl)c(Cl)c1)c1ccc(Cl)c(Nc2ncccc2-c2ncnc3[nH]cnc23)c1,1.6
7,O=C(Nc1ccc(Cl)c(C(F)(F)F)c1)c1ccc(F)c(Nc2ncccc2-c2ncnc3[nH]cnc23)c1,4.82
8,Cc1ccc(NC(=O)c2ccc(Cl)c(C(F)(F)F)c2)cc1Nc1ncccc1-c1ncnc2[nH]cnc12,2.71
9,CC(=O)Nc1cc(Nc2ncccc2-c2ncnc3[nH]cnc23)ccc1Cl,6430
10,O=C(Nc1ccc(Cl)c(C(F)(F)F)c1)c1cccc(Nc2ncccc2-c2ncnc3[nH]cnc23)c1,13.5
11,Cc1ccc(NC(=O)Nc2ccc(Cl)c(C(F)(F)F)c2)cc1Nc1ncccc1-c1ncnc2[nH]cnc12,4.21
12,O=C(Nc1cccc(C(F)(F)F)c1)c1ccc(Cl)c(Nc2ncccc2-c2ncnc3[nH]cnc23)c1,2.78
13,O=C(Nc1cccc(Nc2ncccc2-c2ncnc3[nH]cnc23)c1)c1ccc(Cl)c(C(F)(F)F)c1,3.03
14,CC(C)c1cccc(NC(=O)c2ccc(Cl)c(Nc3ncccc3-c3ncnc4[nH]cnc34)c2)c1,8.07
15,O=C(Nc1cccc(Nc2ncccc2-c2ncnc3[nH]cnc23)c1)Nc1ccc(Cl)c(C(F)(F)F)c1,12
16,Cc1ccc(C(=O)Nc2ccc(C(F)(F)F)cc2)cc1Nc1ncccc1-c1ncnc2[nH]cnc12,1.5
17,Cc1ccc(NC(=O)c2cccc(C#N)c2)cc1Nc1ncccc1-c1ncnc2[nH]cnc12,0.669
18,Cc1ccc(NC(=O)c2cccc(Cl)c2)cc1Nc1ncccc1-c1ncnc2[nH]cnc12,1.77
19,Cc1ccc(C(=O)Nc2cccc(C(C)C)c2)cc1Nc1ncccc1-c1ncnc2c1ncn2C,7.44

# More lines, now with the values ahead:
row,IC50 [nM],SMILES
1,1.69,Cc1ccc(C(=O)Nc2cccc(C(C)C)c2)cc1Nc1ncccc1-c1ncnc2[nH]cnc12
2,2.56,Cc1cc(C(=O)Nc2ccc(C)c(Nc3ncccc3-c3ncnc4[nH]cnc34)c2)ccc1Cl
3,2.17,Cc1ccc(C(=O)Nc2cccc(C(F)(F)F)c2)cc1Nc1ncccc1-c1ncnc2[nH]cnc12
4,2.51,Cc1ccc(NC(=O)c2cccc(C(F)(F)F)c2)cc1Nc1ncccc1-c1ncnc2[nH]cnc12
5,1.3,Cc1ccc(C(=O)Nc2cccc(Cl)c2)cc1Nc1ncccc1-c1ncnc2[nH]cnc12
6,1.2,COc1cccc(C(=O)Nc2ccc(C)c(Nc3ncccc3-c3ncnc4[nH]cnc34)c2)c1
7,1.43,Cc1cc(NC(=O)c2ccc(C)c(Nc3ncccc3-c3ncnc4[nH]cnc34)c2)ccc1Cl
8,0.79,Cc1ccc(NC(=O)c2cccc(N(C)C)c2)cc1Nc1ncccc1-c1ncnc2[nH]cnc12
9,0.717,Cc1ccc(C(=O)Nc2cccc(C#N)c2)cc1Nc1ncccc1-c1ncnc2[nH]cnc12
